The subject of one experiment is CCRF-CEM. Briefly: Growth inhibition of human CCRF-CEM cells at 10 uM after 48 hrs by SRB assay. The settings on record: read-out: GI. It counts as functional. The gist of the method:
(§1)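 NCI one-dose screen across roughly 60 human tumour cell lines. Cells were preincubated 24–48 h, then treated with a single 10−5 M concentration for 48 h. Growth was read with the SRB protein-binding dye and reported as percent growth versus untreated controls. Negative values indicate cell kill.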
In general terms: Sulforhodamine B stains cellular protein and so reports cell mass.

A short description of experiment [1]: Growth inhibition of human UO31 cells at 10 uM after 48 hrs by SRB assay; values are per cent of control. The settings on record: UO-31, 48 h.
Experiment [2] in a line: Growth inhibition of human […] cells at 10 uM after 48 hrs by SRB assay. The format is functional. The settings on record: read-out: GI. The gist of the method: as §1

As to `O=C(Nc1ccc(O)cc1)c1cc2ccccc2c(=O)s1`, the inhibition of growth at 10 µM is -28% in the experiment on CCRF-CEM and -11% in experiment [2]. Further, the growth percent at 10 µM in experiment [1] was -62.1%.

The values are drawn from ChEMBL document CHEMBL3124905, “Isothiocoumarin-3-carboxylic acid derivatives: synthesis, anticancer and antitrypanosomal activity evaluation” (Eur J Med Chem, 2014).
